# Screening results from PubChem.
# bIAP inh = blocks bovine intestinal alkaline phosphatase activity; inhibition, % at 20 µM; AID 1019; 190,000 tested, under 10 active; purified bovine IAP, CDP-star luminescence, 30 min;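 active = over 50% inhibition of intestinal alkaline phosphatase at 20 µM in the single-dose screen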
#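 System: Purified bovine intestinal alkaline phosphatase (IAP) enzyme | Input: IAP diluted 1/65,000,000 in the well | Also added: CDP-star chemiluminescent phosphatase substrate, 30 µM final | Dosing: 20 µM single dose | Times: Enzyme reaction for 30 min at room temperature | Detection: Luminescence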
# hIAP activ = increases human intestinal alkaline phosphatase activity; purified human IAP, CDP-Star luminescence, 30 min; hits give high values; 1 = vehicle-only enzyme, 0 = enzyme-free background; hit rate 0.16% among 330,000; AID 2524; activation factor at 10 µM;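 active = activation factor of the enzyme at least 2-fold when tested at 20 µM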
# Target sequence (P09923 whole entry, looked up): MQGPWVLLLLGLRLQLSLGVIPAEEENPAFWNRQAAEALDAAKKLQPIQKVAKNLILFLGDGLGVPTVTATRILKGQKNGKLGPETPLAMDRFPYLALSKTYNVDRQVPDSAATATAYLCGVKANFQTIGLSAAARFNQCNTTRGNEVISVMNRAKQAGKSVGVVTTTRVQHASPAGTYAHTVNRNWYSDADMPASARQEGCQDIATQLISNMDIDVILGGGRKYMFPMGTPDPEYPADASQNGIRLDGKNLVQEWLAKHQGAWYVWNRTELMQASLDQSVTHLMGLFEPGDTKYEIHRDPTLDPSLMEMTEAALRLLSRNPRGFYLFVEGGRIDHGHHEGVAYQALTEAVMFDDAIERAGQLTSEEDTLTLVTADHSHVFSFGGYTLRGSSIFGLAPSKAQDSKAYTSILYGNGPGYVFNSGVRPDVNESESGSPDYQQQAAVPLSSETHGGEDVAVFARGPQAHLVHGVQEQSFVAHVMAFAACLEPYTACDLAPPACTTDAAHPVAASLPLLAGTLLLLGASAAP
# bIAP act = increases bovine intestinal alkaline phosphatase activity. AID 1016. purified bovine IAP, CDP-star luminescence, 30 min; hits give high values; fold of DMSO-control signal, blank-subtracted. activation factor at 20 µM. hit rate 0.17% among 200,000;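 active = activation factor of 2 or more at 20 µM, a signal rise over negative controls twice the positive control's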
# hIAP inh = human IAP inhibition; P09923; purified IAP, CDP-Star luminescence, 30 min; inhibition, % at 10 µM; hit rate 0.12% among 330,000;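 active = inhibition reaching a set limit with compound at 10 µM in the primary screen, cut at about 35% in these data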;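 note: plate controls were DMSO wells with enzyme for no effect and no-enzyme buffer wells for full effect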
# mIAP inh = blocks mouse intestinal alkaline phosphatase; purified mouse IAP, CDP-Star luminescence, 30 min; inhibition, % at 10 µM; hit rate 0.2% among 330,000; AID 2806;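 active = inhibition of at least 40% at 10 µM in the primary screen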;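 note: plate controls were DMSO with enzyme for no effect and no enzyme wells for full effect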
# mIAP activ = increases mouse intestinal alkaline phosphatase activity. hit rate 0.24% among 330,000. activation factor at 10 µM. muIAP, CDP-Star luminescence, 30 min; hits give high values; 1 = vehicle-only enzyme signal, 0 = enzyme-free wells. AID 2805;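 active = activation factor of at least 2 at 20 µM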
#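 Assay system: mouse IAP enzyme; Reagent: CDP-Star chemiluminescent phosphatase substrate; Compound: DMSO-dissolved test compounds; Incubation: 30 min, room temperature; Technique: luminescence from enzymatic CDP-Star hydrolysis; Controls: DMSO-only wells and no-enzyme negative control.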
# * marks the source's active call; other numbers are inactive results; i = inactive; / = not tested or not shown. The list is not random: actives were taken first. Their share in the collection is about 0.79%.
SMILES,bIAP inh,hIAP activ,bIAP act,hIAP inh,mIAP inh,mIAP activ
C=CCn1c(SCC(=O)c2ccc(O)c(O)c2)nnc1-c1ccccc1OC,11.2,1.11,0.9,-10.8,34.9,0.651
COc1ccc(NC(=O)Nc2ccc3c(c2)C(=O)N([C@@H](C)CO)C[C@@H](C)[C@@H](CN(C)S(=O)(=O)c2cccs2)O3)cc1,/,0.978,/,2.2,-214.2,3.14*
COc1cccc(C(=O)NC2CC3CCCC(C2)N3CC(=O)Nc2ccccc2C(F)(F)F)c1 (configuration not stated),/,0.954,/,4.6,-4.7,1.05
O=C(CN(C(=O)c1csnn1)c1cccc2ccccc12)NC1CCCC1,5.1,0.925,0.9,7.4,11.3,0.887
COC(=O)c1ccc(C2N=C(c3cccs3)CC(c3ccccc3O)N2)cc1 (configuration not stated),10.4,0.968,0.9,3.2,5.3,0.947
COc1ccccc1CN(C)C(=O)C(c1ccccc1)c1ccccc1,/,1.01,/,-1.5,7.6,0.924
COc1ccc(NC(=O)Nc2ccc3c(c2)C(=O)N([C@H](C)CO)C[C@H](C)[C@@H](CN(C)C(=O)NC2CCCCC2)O3)cc1,/,1.07,/,-6.9,-139.2,2.39*
O=C(CCCN1C(=O)/C(=C\c2ccccc2)SC1=S)Nc1ccc(O)cc1C(=O)O,/,1.03,/,-3.5,-0.4,1
COc1ccc(S(=O)(=O)N(C)C[C@H]2Oc3ccc(NC(=O)NC(C)C)cc3C(=O)N([C@H](C)CO)C[C@@H]2C)cc1,/,1.12,/,-12.1,-43.2,1.43
O=C(Nc1cccc(Cl)c1)C1C2CCC3C(CCC21)C3(Cl)Cl (configuration not stated),14.4,0.898,0.9,10.2,-187.6,2.88*
C[C@H](CO)N1C[C@H](C)[C@@H](CN(C)C(=O)Nc2ccc(C(F)(F)F)cc2)Oc2ccc(NC(=O)NC3CCCCC3)cc2C1=O,/,1.24,/,-23.8,-211.5,3.12*
S=C(NCCNCc1ccccc1)NC1CCCCC1,5.3,1.1,0.9,-10.0,-109.3,2.09*
CC(C)c1ccc(C(C)NC(=S)NC2CCCCC2)cc1 (configuration not stated),/,1.47,/,-46.5,-115.9,2.16*
COc1ccc(C[C@H]2CN3C(=NC[C@H]3Cc3ccccc3)N2CCNC(=O)CCC2CCCCC2)cc1,-139.8,1.01,2.4*,-1.0,-4.9,1.05
Cc1ccc(NC(=O)C2CCN(S(=O)(=O)c3ccc(N4CCCC4=O)cc3)CC2)cc1Cl,/,1.81,/,-81.4,-162.7,2.63*
O=C(Nc1ccccc1)Nc1cccc(Cl)c1Cl,13.2,1.03,0.9,-3.0,-191.6,2.92*
CCCCNC(=O)C(CC)(ONc1ccccc1C(F)(F)F)c1ccccc1OC (configuration not stated),/,0.931,/,6.9,12.9,0.871
CC(=O)c1ccc(OCCCC(=O)NCc2nnc3ccccn23)cc1,/,0.891,/,10.9,-5.3,1.05
COc1cccc(-n2nc(-c3ccnn3-c3ccc(C)cc3)c(=O)n(C)c2=O)c1,7.2,0.969,0.9,3.1,-7.2,1.07
Cc1cc(-c2csc(NC(=O)c3ccc(=O)[nH]c3)n2)c(C)n1Cc1ccccc1,-8.3,0.968,1.1,3.2,38.2,0.618
CC(=O)NNc1ncnc2c1cnn2-c1ccc(C)c(Cl)c1,-14.0,1.57,1.1,-57.1,-18.3,1.18
Cc1ccc(/C=C/C(=O)Nc2ccc(S(=O)(=O)Nc3onc(C)c3C)cc2)cc1,/,0.981,/,1.9,3.8,0.962
O=C(CSC(=S)N1CCN(c2ccccc2)CC1)Nc1nc(-c2ccccc2)c(-c2ccccc2)o1,-123.4,1.11,2.2*,-10.6,9.1,0.909
C[C@@H](C(=O)Nc1ccc2ccccc2c1)[C@@H]1C[C@@]1(C)[C@@H](NC(=O)c1ccccc1)c1ccccc1,10.7,0.916,0.9,8.4,-131.7,2.32*
Cc1ccc(N(CCC#N)C(=O)COC(=O)c2cc(C)oc2C)cc1,/,0.887,/,11.3,4.7,0.953
SMILES,bIAP inh,hIAP activ,bIAP act,hIAP inh,mIAP inh,mIAP activ
Cc1ccc(N2CC(C(=O)Nc3cccnc3)CC2=O)cc1Cl (configuration not stated),/,1.06,/,-5.8,-7.5,1.07
O=C(CCN1C(=O)/C(=C/c2ccccc2)SC1=S)NC1CCS(=O)(=O)C1 (configuration not stated),/,1.31,/,-30.9,4.9,0.951
COc1ccc(OCC(O)Cn2c(=N)n(Cc3ccccc3)c3ccccc32)cc1 (configuration not stated),-177.8,1.09,2.8*,-9.1,-4.1,1.04
Cc1ccc2oc(=O)c(-c3ccc(O)cc3)c(C)c2c1,/,1.11,/,-11.5,-8.3,1.08
Cc1ccc(C(=O)OCC(=O)NNC(=O)c2cccs2)c(O)c1,/,0.956,/,4.4,9.7,0.903
Cc1cccc(NC(=S)NC2CC3CCCC(C2)N3Cc2cccs2)c1 (configuration not stated),-20.0,0.898,1.2,10.2,-488.0,5.88*
O=C(Nc1ccccc1)Nc1cccc2ccccc12,/,1.02,/,-2.1,-189.2,2.89*
CCOc1cc(N2CCOCC2)c(OCC)cc1NC(=O)c1cnccn1,/,1.01,/,-0.9,0.6,0.994
COc1ccc(S(=O)(=O)Nc2cccc(/C=C/C(=O)O)c2)cc1,-357.2,0.965,4.6*,3.5,-0.6,1.01
Cc1ccc(NC2=NC(C(=O)Nc3ccc(C)c(C)c3)CC(=O)N2)cc1 (configuration not stated),-96.3,1.1,2*,-10.3,6.9,0.931
CCCCNC(=O)COc1ccccc1C(=O)c1cc(C#N)c(=O)n(CCOC)c1,-6.3,0.903,1.1,9.7,-2.3,1.02
CC(C)CNC(=S)NC1CC2CCCC(C1)N2Cc1cccs1 (configuration not stated),-14.2,0.989,1.1,1.1,-163.0,2.63*
COc1cc(/C=C/c2cccc[n+]2C)ccc1OCC(=O)Nc1cccc(Cl)c1,/,0.933,/,6.7,-2.0,1.02
Cc1nn(C)cc1/C=N\NC(=O)c1ccc2c(c1)c(C)c(C)n2Cc1ccccc1,i,1.2,8.3*,-20.3,-129.7,2.3*
Cc1nonc1OCCNc1ccc([N+](=O)[O-])cc1,-121.4,1.02,2.2*,-1.6,10.7,0.893
CC(=O)N(C)c1ccc(NC(=O)C(Sc2ccccc2)c2ccccc2)cc1 (configuration not stated),-119.4,1.2,2.2*,-19.9,-45.3,1.45
COc1cc(CCCN2CCNC[C@@H]2Cc2ccccc2)cc(OC)c1OC,/,0.972,/,2.8,-4.3,1.04
Cc1cccc(N(CC(N)=O)C2SC(=O)N(c3ccccc3)C2=O)c1 (configuration not stated),-4.3,1.03,1,-2.6,18.4,0.816
CC(=O)OCCCNc1cc(SCc2ccco2)c2nonc2c1[N+](=O)[O-],14.9,1.04,0.9,-3.9,49.9*,0.501
C[C@@H]1CN([C@@H](C)CO)C(=O)Cc2cc(NC(=O)Nc3ccc(C(F)(F)F)cc3)ccc2O[C@@H]1CN(C)S(=O)(=O)c1ccc(Cl)cc1,/,1.17,/,-16.6,-41.2,1.41
Cc1ccc(C)c(CN2CCC(CNC(=O)Nc3ccc(Br)cc3F)CC2)c1,/,1.4,/,-40.2,-220.7,3.21*
Cc1ccc(-n2ncc(C(=O)Nc3cc(Cl)cc(Cl)c3)c2C2CCNCC2)cc1C,i,/,6.1*,/,/,/
O=C1/C(=C/c2ccc(N3CCOCC3)o2)SC(=Nc2ccccc2)N1CCc1c[nH]c2ccccc12,39.7,0.574,0.6,42.6*,12.0,0.88
CC(=O)c1cccc(N(CC(=O)NC2CCCC2)C(=O)c2csnn2)c1,/,0.923,/,7.7,-2.1,1.02
